Several values for one entry are separate records, joined by “and”; a condition that tells them apart may be missing. Equal values may be shown once.
Test system: Fibroblast
Assay: Multiplex assay against human fibroblast
Type: toxicity, cell-based
Outline: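 Cells stained live at seeding with Hoechst33342, BioTracker Green Microtubule Cytoskeleton Dye, MitoTracker Red and Annexin V Alexa Fluor 680 were imaged on a CQ1 microscope at 37°C and 5% CO2 after compound addition. Their classification by CellPathfinder machine-learning gating ran from Hoechst high-intensity objects versus normal cells, to healthy, pyknosed or fragmented nuclei among normal cells, to mitotic or apoptotic among pyknosed cells. Tubulin, mitochondrial-mass and membrane-permeability phenotypes are per cents of healthy-nucleus cells.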

[1] = 12 h, 1 µM, compound concentration 1 uM, replicate 1
[2] = 12 h, 1 µM, compound concentration 1 uM, replicate 2
[3] = 24 h, 1 µM, compound concentration 1 uM, replicate 1
[4] = 24 h, 1 µM, compound concentration 1 uM, replicate 2
[5] = 12 h, 10 µM, compound concentration 10 uM, replicate 1
[6] = 12 h, 10 µM, compound concentration 10 uM, replicate 2
[7] = 24 h, 10 µM, compound concentration 10 uM, replicate 1
[8] = 24 h, 10 µM, compound concentration 10 uM, replicate 2
[9] = 48 h, 10 µM, compound concentration 10 uM, replicate 1
[10] = 48 h, 10 µM, compound concentration 10 uM, replicate 2

SMILES: CN([C@@H](Cc1ccc(OS(=O)(=O)c2cccc3cnccc23)cc1)C(=O)N1CCN(c2ccccc2)CC1)S(=O)(=O)c1cccc2cnccc12
- Population Apoptotic (%) [1]: 54% and 75%
- Population Fragmented Nuclei (%) [1]: 29%
- Population Healthy Nuclei (%) [1]: 56% and 53%
- Population Hoechst High Intensity Objects (%) [1]: 8% and 14%
- Population Membrane Permeable-Phenotype (%) [1]: 45%
- Population Mitotic Cells (%) [1]: 45% and 25%
- Population Normal (%) [1]: 91% and 85%
- Population Pyknosed Nuclei (%) [1]: 13% and 17%
- Population Tubulin-Different-Phenotype (%) [1]: 57% and 69%
- Total Cell Count [1]: 348 and 189
- Population Apoptotic (%) [2]: 50% and 80%
- Population Fragmented Nuclei (%) [2]: 53% and 70%
- Population Healthy Nuclei (%) [2]: 39% and 14%
- Population Hoechst High Intensity Objects (%) [2]: 30% and 41%
- Population Mitochondria Different-Phenotype (%) [2]: 39% and 60%
- Population Mitotic Cells (%) [2]: 50% and 20%
- Population Normal (%) [2]: 69% and 58%
- Population Pyknosed Nuclei (%) [2]: 6% and 14%
- Population Tubulin-Different-Phenotype (%) [2]: 82% and 80%
- Total Cell Count [2]: 84 and 58
- Population Apoptotic (%) [3]: 66% and 59%
- Population Fragmented Nuclei (%) [3]: 23% and 30%
- Population Healthy Nuclei (%) [3]: 61% and 59%
- Population Hoechst High Intensity Objects (%) [3]: 15% and 13%
- Population Membrane Permeable-Phenotype (%) [3]: 30% and 21%
- Population Mitotic Cells (%) [3]: 33% and 40%
- Population Normal (%) [3]: 84% and 86%
- Population Pyknosed Nuclei (%) [3]: 15% and 10%
- Population Tubulin-Different-Phenotype (%) [3]: 70% and 47%
- Total Cell Count [3]: 184 and 365
- Population Fragmented Nuclei (%) [4]: 76% and 52%
- Population Healthy Nuclei (%) [4]: 14% and 38%
- Population Hoechst High Intensity Objects (%) [4]: 33% and 25%
- Population Membrane Permeable-Phenotype (%) [4]: 40% and 25%
- Population Mitochondria Different-Phenotype (%) [4]: 40% and 33%
- Population Normal (%) [4]: 66% and 74%
- Population Pyknosed Nuclei (%) [4]: 8% and 9%
- Population Tubulin-Different-Phenotype (%) [4]: 60% and 91%
- Total Cell Count [4]: 51 and 85

SMILES: CN1CCN(C(=O)C(C)(C)c2ccc(C(=O)Nc3cn4cc(-c5ccncc5)ccc4n3)cc2)CC1 [T3-CLK]
- Population Apoptotic (%) [5]: 65% and 61% and 86%
- Population Fragmented Nuclei (%) [5]: 35% and 22%
- Population Healthy Nuclei (%) [5]: 48% and 50% and 64%
- Population Hoechst High Intensity Objects (%) [5]: 12% and 17%
- Population Mitochondria Different-Phenotype (%) [5]: 6%
- Population Mitotic Cells (%) [5]: 35% and 38% and 13%
- Population Normal (%) [5]: 87% and 82%
- Population Pyknosed Nuclei (%) [5]: 15% and 14% and 13%
- Total Cell Count [5]: 145 and 330 and 306
- Population Membrane Permeable-Phenotype (%) [6]: 31% and 20% and 21%
- Population Normal (%) [6]: 73% and 49% and 92%
- Population Pyknosed Nuclei (%) [6]: 6% and 9% and 11%
- Population Tubulin-Different-Phenotype (%) [6]: 44% and 60% and 94%
- Total Cell Count [6]: 87 and 63 and 57
- Population Apoptotic (%) [7]: 69% and 55% and 80%
- Population Fragmented Nuclei (%) [7]: 37% and 35% and 18%
- Population Healthy Nuclei (%) [7]: 48% and 45% and 67%
- Population Hoechst High Intensity Objects (%) [7]: 18% and 11% and 13%
- Population Mitotic Cells (%) [7]: 30% and 44% and 20%
- Population Normal (%) [7]: 81% and 88% and 86%
- Population Pyknosed Nuclei (%) [7]: 13% and 19%
- Total Cell Count [7]: 335 and 161 and 296
- Population Membrane Permeable-Phenotype (%) [8]: 33% and 17%
- Population Normal (%) [8]: 58% and 90% and 61%
- Population Pyknosed Nuclei (%) [8]: 9% and 11% and 6%
- Population Tubulin-Different-Phenotype (%) [8]: 33% and 88% and 50%
- Total Cell Count [8]: 53 and 57 and 76
- Population Apoptotic (%) [9]: 52%
- Population Fragmented Nuclei (%) [9]: 52%
- Population Healthy Nuclei (%) [9]: 32%
- Population Hoechst High Intensity Objects (%) [9]: 17%
- Population Membrane Permeable-Phenotype (%) [9]: 32%
- Population Mitochondria Different-Phenotype (%) [9]: 20%
- Population Mitotic Cells (%) [9]: 47%
- Population Normal (%) [9]: 82%
- Population Pyknosed Nuclei (%) [9]: 15%
- Population Tubulin-Different-Phenotype (%) [9]: 76%
- Total Cell Count [9]: 162
- Population Apoptotic (%) [10]: 63%
- Population Fragmented Nuclei (%) [10]: 38%
- Population Healthy Nuclei (%) [10]: 49%
- Population Hoechst High Intensity Objects (%) [10]: 6%
- Population Membrane Permeable-Phenotype (%) [10]: 47%
- Population Mitochondria Different-Phenotype (%) [10]: 15%
- Population Mitotic Cells (%) [10]: 36%
- Population Normal (%) [10]: 93%
- Population Pyknosed Nuclei (%) [10]: 12%
- Population Tubulin-Different-Phenotype (%) [10]: 65%
- Total Cell Count [10]: 95

Source: ChEMBL document CHEMBL4689842, “EUbOPEN Chemogenomics Library wave 1” (2021)
